“Also recorded” adds a separate entry of the source. Where two headings read alike, the source gives them in different places.
Assays:
[1] = system: 293-SA-GFP cells; settings: previously demonstrated; cited from earlier work
[2] = system: RAD51; settings: cited from earlier work
[3] = system: human cells; settings: following irradiation; cited from earlier work
[4] = system: RAD51; settings: cited from earlier work; remark: listed apart in the source
[5] = molecular target: T1, RAD51 (Homo sapiens, UniProt Q06609); experiment: Gel-based D-loop assay; type: biochemical
T1 sequence (Q06609 1-339): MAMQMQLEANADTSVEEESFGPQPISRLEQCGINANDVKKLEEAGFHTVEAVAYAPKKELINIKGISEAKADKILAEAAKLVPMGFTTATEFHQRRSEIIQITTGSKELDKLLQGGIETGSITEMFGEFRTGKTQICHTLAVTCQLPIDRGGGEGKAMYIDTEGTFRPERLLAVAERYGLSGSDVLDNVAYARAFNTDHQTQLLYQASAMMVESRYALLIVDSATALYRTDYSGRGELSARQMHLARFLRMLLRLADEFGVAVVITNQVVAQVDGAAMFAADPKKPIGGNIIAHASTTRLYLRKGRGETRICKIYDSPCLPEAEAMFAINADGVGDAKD

[6] = molecular target: T1, RAD51; experiment: Fluorescence polarization-based RAD51-DNA binding assay
[7] = system: 293-SA-GFP cells; experiment: Single-strand annealing; type: cell-based, human; settings: concentration range that inhibits HR, 24 h post-transfection
Procedure, shortened: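 Cells electroporated in Opti-MEM with 37.5 μg/mL I-SceI plasmid (pCBASce) or empty pCAGGS vector at 325 V, 975 μF. Then seeded in complete DMEM + 0.5% DMSO with compound and grown out 24 h. Harvested into PBS with 1 μg/mL 7-AAD for flow cytometry, gating out dead/apoptotic cells by size, shape and 7-AAD. Read-out is the GFP-positive fraction of live cells; three replicates, standard error.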

[8] = system: 293-DR-GFP cells; experiment: RAD51 cytological focus formation after irradiation; type: cell-based, human; settings: IR-induced, 8 h time course
[9] = molecular target: T2, S. cerevisiae Rad51 and Rad52 proteins (Saccharomyces cerevisiae, UniProt P25454); experiment: Gel-based D-loop assay with yeast recombinase; type: biochemical; settings: selectivity versus human RAD51
T2 sequence (P25454 1-400): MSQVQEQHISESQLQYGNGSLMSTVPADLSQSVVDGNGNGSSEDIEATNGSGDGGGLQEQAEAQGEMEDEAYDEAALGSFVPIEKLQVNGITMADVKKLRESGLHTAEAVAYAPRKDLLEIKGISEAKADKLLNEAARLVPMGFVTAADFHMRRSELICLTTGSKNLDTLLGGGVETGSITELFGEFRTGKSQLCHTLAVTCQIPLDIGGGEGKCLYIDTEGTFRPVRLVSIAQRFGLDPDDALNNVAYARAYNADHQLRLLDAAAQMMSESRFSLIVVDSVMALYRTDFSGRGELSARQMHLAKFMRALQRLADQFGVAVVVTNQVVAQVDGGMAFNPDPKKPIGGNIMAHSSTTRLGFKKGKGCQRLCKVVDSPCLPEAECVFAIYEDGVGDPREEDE

[10] = molecular target: E. coli RecA protein (Escherichia coli, UniProt P0A7G6); experiment: Gel-based D-loop assay with bacterial recombinase; type: biochemical; settings: selectivity versus human RAD51
[11] = system: U2OS, PC-3, and MCF-7 tumor cell lines; experiment: Clonogenic survival assay after ionizing radiation; type: cell-based; settings: compound given immediately after irradiation, for the duration of outgrowth
Procedure, shortened: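 X-ray irradiation at 1.5 Gy/min of subconfluent flask cultures, then trypsinized and seeded at 1000–1500 cells/well in complete medium with 0.5% DMSO plus compound at the indicated dose. Grown 7–11 days until colonies reached at least 50 cells, then fixed and stained in 6% glutaraldehyde + 0.5% crystal violet. Colonies counted automatically. PC-3 kept in DMEM:F12 (1:1), 10% FCS, penicillin/streptomycin.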

[12] = system: 293-DR-GFP cells; experiment: DR-GFP assay of cellular HR activity; type: cell-based, human; settings: 24 h, relative to 1 and 8
[13] = Stability on exposure to air; type: physicochemical; settings: room temperature; oxidizes to compound 8

Chain of E. coli RecA protein (P0A7G6 whole entry): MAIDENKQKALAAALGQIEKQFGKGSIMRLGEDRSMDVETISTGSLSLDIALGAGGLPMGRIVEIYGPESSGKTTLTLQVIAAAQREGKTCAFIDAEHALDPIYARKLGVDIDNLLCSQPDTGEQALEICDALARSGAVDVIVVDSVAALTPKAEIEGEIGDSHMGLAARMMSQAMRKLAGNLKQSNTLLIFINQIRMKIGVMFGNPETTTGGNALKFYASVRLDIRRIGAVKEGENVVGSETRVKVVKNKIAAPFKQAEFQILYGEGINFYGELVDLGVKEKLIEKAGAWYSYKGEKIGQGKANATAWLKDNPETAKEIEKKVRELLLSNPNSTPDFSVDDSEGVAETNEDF

## O=C1C(Cl)=C(N2CCOCC2)C(=O)N1c1ccc(Cl)c(Cl)c1 [RI-1]
[1]
  effect on SSA activity (in words): elevated levels of SSA activity

## C[C@@]12CCC(=O)c3coc(c31)C(=O)c1cc3c(cc12)C(=O)C=CC3=O [halenaquinone]
[2]
  RAD51 D-loop activity (in words): specifically inhibit D-loop formation
[2]; listed as Halenaquinone
  RAD51 D-loop activity (in words): strongly inhibit
[3]
  RAD51 foci at DSB sites in cells (in words): inhibit the formation of RAD51 foci; also recorded: reduces the subnuclear appearance of RAD51 foci
[4]
  RAD51 ssDNA binding activity (in words): sparing

## CCNc1ccc(-c2nc3ccccc3n3cccc23)cc1 [Compound 9h, N-Ethyl-4-(pyrrolo[1,2-a]quinoxalin-4-yl)aniline]
[5]
  D-loop inhibitory activity (in words): allow for D-loop inhibition
[6]
  influence on RAD51-ssDNA binding (in words): almost no impact
[7]
  effect on SSA activity (in words): does not stimulate SSA
[8]
  appearance of RAD51 subnuclear foci in response to DNA damage (in words): does not inhibit
[9]
  inhibition of D-loop activity of Saccharomyces cerevisiae Rad51 (in words): no significant inhibition
[10]
  inhibition of D-loop activity of Escherichia coli RecA (in words): no significant inhibition
[11]
  sensitization of cancer cells to radiation, clonogenic survival (in words): significantly sensitizes

## COc1ccc2c(c1)NC(c1ccc(N(C)C)cc1)c1cccn1-2 (racemic) [Compound 7, 4-(7-Methoxy-4,5-dihydropyrrolo[1,2-a][13]quinoxalin-4-yl)-N,N-dimethylaniline]
[6]
  influence on RAD51-ssDNA binding (in words): significant stimulatory activity
[6]; Stim: compound is a stimulator
  ssDNA binding IC50: Stim
[6]; read-out: ssDNA binding max effect, ↑ compound stimulates RAD51-ssDNA binding
  Emax: 47 ± 33%
[12]
  inhibitory activity in cell-based HR assay (in words): comparable to that of 1 and 8
[13]
  stability when exposed to air (in words): not stable
